Measurements from different studies.
Protocols differ between the studies behind these lines.
Target: 5-hydroxytryptamine receptor 1A (HTR1A, Homo sapiens, UniProt P08908)
One construct used (P08908 1-422): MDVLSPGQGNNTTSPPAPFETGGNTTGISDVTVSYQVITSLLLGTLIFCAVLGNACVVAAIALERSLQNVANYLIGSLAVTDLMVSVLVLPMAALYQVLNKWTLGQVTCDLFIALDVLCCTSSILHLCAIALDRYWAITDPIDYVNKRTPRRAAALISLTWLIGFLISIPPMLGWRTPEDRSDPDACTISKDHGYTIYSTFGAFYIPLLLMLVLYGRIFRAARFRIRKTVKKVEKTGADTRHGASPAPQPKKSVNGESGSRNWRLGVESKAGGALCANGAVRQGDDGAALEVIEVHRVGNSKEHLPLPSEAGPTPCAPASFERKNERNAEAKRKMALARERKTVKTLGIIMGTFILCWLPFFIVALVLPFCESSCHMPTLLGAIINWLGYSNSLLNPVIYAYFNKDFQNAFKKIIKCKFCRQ

Clc1ccc2c(C3CCN(CCc4c[nH]c5ccccc45)CC3)c[nH]c2c1 — inhibition (ligand displacement, radioligand; 10 µM): 99%
CC(C)N1CCC[C@H]1CNC(=O)c1cn(C2CCCC2)c(=O)c2c1c1ccccc1n2C — inhibition (ligand displacement, radioligand; 10 µM): 3%
CNC(=O)Nc1ccc2c(c1)[C@]1(CC2)OC(=O)N(CC(=O)N(Cc2ccc(F)cc2)[C@@H](C)C(F)(F)F)C1=O — inhibition (ligand displacement; 10 µM): 4.17%
COCc1c(-c2cc3cc(C)cc(OC)c3s2)c2c(N)ncnn2c1CN1CCNC(=O)C1 — inhibition (ligand displacement, radioligand; 10 µM): 8%
CCNCCc1c[nH]c2ccc(OC)cc12 — Emax (calcium signal, agonist): ~70%
CN(C)C(=O)N[C@H]1CC[C@H](CCN2CCN(c3cccc(Cl)c3Cl)CC2)CC1 — Emax (cAMP, agonist, TR-FRET; CHO): 95%
COCCc1ccc(-c2c(C)nc3c(N4CCOCC4)ccnn23)cn1 — inhibition (ligand displacement; 10 µM): 22.9%
CCN(CC)CCCC[C@H](NC(=O)[C@H](CC(C)C)NC(=O)[C@H](C)NC(=O)[C@H](Cc1ccccc1)NC(=O)c1ccc(C(C)(C)C)cc1)C(=O)N[C@@H](CO)C(=O)OC — remaining binding (ligand displacement, radioligand; 10 µM): 81.3%
